Holding throughout (type): functional, organism-based
The subject of experiment [1] is Meloidogyne javanica. The experiment is described as follows: Nematicidal Activity against Meloidogyne javanica (root-knot nematode) assessed as death/paralysis of nematodes at 1 hr after immersion in test solution. The method in brief:
(§1)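 J2 of an Italian M. javanica population reared two months on tomato in a glasshouse at 25+2 °C. Pure compounds were made up as double-strength solutions (methanol ≤1% v/v final, tween in water) and mixed 1:1 with 15 J2 per well, covered, dark, 28 °C. Paralysis was scored by microscope, 5 replicates, run twice, Schneider-Orelli corrected, EC50 by regression.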

The subject of experiment [2] is Meloidogyne javanica. The experiment is described as follows: Nematicidal Activity against Meloidogyne javanica (root-knot nematode) assessed as death/paralysis of nematodes at 1 day after immersion in test solution. The note with it: 24 h. The method in brief: as §1
The test system of experiment [3] is Meloidogyne javanica. The experiment is described as follows: Nematicidal Activity against Meloidogyne javanica (root-knot nematode) assessed as death/paralysis of nematodes at 25 to 1000 mg/l at 1 hr after immersion in test solution. In outline: (§2)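 Second-stage juveniles (J2) came from an Italian M. javanica population reared two months on tomato in a glasshouse at 25±2 °C. Solutions at double strength were mixed 1:1 with 15 J2 per well, covered, in the dark at 28 °C. Methanol was ≤1% v/v final, and water and 0.3% tween controls were run. Paralysis was scored at 10×. Five replicates per treatment, experiment done twice. Control-corrected (Schneider-Orelli) EC50 was obtained by regression.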

For experiment [4], the system named is Meloidogyne javanica. The experiment is described as follows: Nematicidal Activity against Meloidogyne javanica (root-knot nematode) assessed as death/paralysis of nematodes at 25 to 1000 mg/l at 1 day after immersion in test solution. The method in brief: as §2

One may read the EC50 as the concentration giving half of the maximal effect.

In brackets after ≈: the same amount, converted by molar mass. Activity calls are given as the source filed them. The calls are words filed in the database; no cut-off is given here.

Take `CCCCCCC/C=C/C=O` [TRANS-2-DECENAL]: the results for the EC50 in the experiment on Meloidogyne javanica [1] and with Meloidogyne javanica [2] were 11.8 µg/mL (≈ 76.2 µM) and 20.4 µg/mL (≈ 132 µM), respectively.

As for `O=Cc1ccc(CO)o1` [AES-103], the concentration for a half-maximal effect (EC50) in the experiment with Meloidogyne javanica [1] and in the experiment on Meloidogyne javanica [2] was more than 25 µg/mL each time.

Regarding `CCCCCCCC/C=C/C=O`, the EC50 with Meloidogyne javanica [1] and in the experiment with Meloidogyne javanica [2] was more than 25 µg/mL each time.

Regarding `CCCCC/C=C/C=O`, the EC50 in the experiment with Meloidogyne javanica [2] was more than 25 µg/mL. Moreover, the result in the experiment on Meloidogyne javanica [3] was inactive.

On to `O=Cc1ccco1` [FURFURAL], for which the EC50 in the experiment with Meloidogyne javanica [1] is more than 25 µg/mL; in the experiment on Meloidogyne javanica [2], 21.8 µg/mL (≈ 227 µM).

For `CCCCCC=O`, the result in the experiment with Meloidogyne javanica [4] and in the experiment with Meloidogyne javanica [3] was inactive.

As for `CCOP(=O)(SC(C)CC)N1CCSC1=O` (stereo not given) [FOSTHIAZATE], the values for the concentration giving a half-maximal response (EC50) with Meloidogyne javanica [1] and in the experiment on Meloidogyne javanica [2] were more than 25 µg/mL and 15.9 µg/mL (≈ 56.1 µM), respectively.

As to `CCCCCCCCC=O` [NONANAL], the EC50 in the experiment on Meloidogyne javanica [1] is more than 50 µg/mL. Further, in the experiment with Meloidogyne javanica [4], the result was inactive.

Consider `CCCCC/C=C/C=C/C=O`, for which the results for the EC50 in the experiment on Meloidogyne javanica [1] and in the experiment on Meloidogyne javanica [2] were 7.53 µg/mL (≈ 49.5 µM) and 11.7 µg/mL (≈ 76.9 µM), respectively.

As for `CCCCCCC=O`, the outcome in the experiment with Meloidogyne javanica [4] and with Meloidogyne javanica [3] was inactive.

Values taken from ChEMBL document CHEMBL3046908, “Nematicidal activity of (E,E)-2,4-decadienal and (E)-2-decenal from Ailanthus altissima against Meloidogyne javanica” (J Agric Food Chem, 2012).
